Experimental data from ChEMBL document CHEMBL4130466, “Angeloylated Germacranolides from Daucus virgatus and Their Plasmodium Transmission Blocking Activity” (J Nat Prod, 2017).

Key:
[1] = tested on: Plasmodium berghei; assay: Antiplasmodial activity against Plasmodium berghei CTRPp expressing GFP assessed as inhibition of early sporogonic stages development at 50 ug/ml after 24 hrs by fluorescence microscopy
[2] = tested on: Plasmodium berghei; assay: Antiplasmodial activity against Plasmodium berghei CTRPp expressing GFP assessed as decrease in capacity of zygote to undergo ookinete maturation after 24 hrs by Zeiss fluorescence microscopy; assay type: functional, organism-based
Outline: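 Mice were primed with phenylhydrazine 120 mg/kg ip and infected ip with 10^7 P. berghei CTRPp.GFP RBCs. Day-4 blood with >3 exflagellation centres/1000 RBCs went into pH 7.4 RPMI 1640 (100 μM xanthurenic acid, 20% FBS) with compound over a dose range. Incubation was 19 °C, 24 h. GFP zygotes and ookinetes were counted by fluorescence microscopy, with inhibition calculated against 0.1% DMSO. Wells were in triplicate, and experiments were run at least twice.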

[3] = tested on: HaCaT; assay: Cytotoxicity against human HaCaT cells; assay type: cell-based
[4] = tested on: A-375; assay: Cytotoxicity against human A375 cells; assay type: cell-based
[5] = tested on: Plasmodium berghei; assay: Antiplasmodial activity against Plasmodium berghei CTRPp expressing GFP assessed as inhibition of early sporogonic stages development after 24 hrs by fluorescence microscopy

Compound | inhibition at 50 µg/mL [1] [%] | also measured
C/C=C(/C)C(=O)O[C@]1(C)C(=O)O[C@H]2C[C@]3(C)O[C@H]3CC/C(C)=C/[C@H](OC(=O)[C@@]3(C)O[C@H]3C)[C@@H]21 | 22 to 35 | 
C/C=C(/C)C(=O)O[C@@H]1[C@H]2[C@H](C/C(C)=C/CC[C@]3(C)O[C@@H]13)OC(=O)[C@@]2(C)O | 22 to 35 | 
C=C1C[C@H](OC(=O)/C(C)=C\C)[C@H]2[C@H](/C=C(\C)CC[C@@H]1O)OC(=O)[C@@]2(C)O | 22 to 35 | 
C/C=C(/C)C(=O)O[C@]1(C)C(=O)O[C@H]2C/C(C)=C/CC/C(C)=C/[C@H](OC(=O)[C@@]3(C)O[C@H]3C)[C@@H]21 | 92 | IC50 [2]: 48.4 µM; IC50 [3]: > 100 µM; IC50 [4]: > 100 µM; IC50 [5]: 82.3 µM
C/C=C(/C)C(=O)O[C@]1(C)C(=O)O[C@H]2C/C(C)=C/CC[C@]3(C)O[C@H]3[C@H](OC(=O)[C@@]3(C)O[C@H]3C)[C@@H]21 | 22 to 35 | 
C/C=C(/C)C(=O)O[C@H]1/C=C(\C)CC[C@@H]2O[C@@]2(C)C[C@@H]2OC(=O)[C@@](C)(O)[C@@H]12 | 22 to 35 | 
C=C1C[C@@H]2OC(=O)[C@@](C)(O)[C@H]2[C@@H](OC(=O)/C(C)=C\C)[C@@H]2O[C@@]2(C)CC[C@H]1OO | 22 to 35 | 
C=C[C@@]12COC(=O)C(=C)[C@@H]1[C@@H](O)[C@H](C(=C)C(=O)OC)[C@@H](OC(=O)C(=C)CO)C2 [VERNODALOL] |  | IC50 [5]: 19 µM
